Laboratory results as given in ChEMBL document CHEMBL1148082, “Cucurbitacins, cell adhesion inhibitors from Conobea scoparioides” (J Nat Prod, 1994).
Active and inactive are the calls of the source. The rule behind the calls is not given here.

Tests used:
Homo sapiens [1] = species on record: Homo sapiens; assay: Inhibition of actin polymerization in fMLP-stimulated human neutrophils assessed as positive fluorescence signal at 1 uM
In short: (§1)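 Human peripheral blood neutrophils were preincubated with compound for 45 min at 37° in PBS with Ca²⁺/Mg²⁺ and 10% fetal calf serum. They were then stimulated with fMLP (1 × 10⁻⁸ M final) for 1 min at 37°. Cells were fixed and permeabilized for at least 30 min at room temperature in 3% paraformaldehyde with lysophosphatidylcholine (12.5 µg/ml), pH 7.6. They were then stained with NBD-phalloidin for 15 min at 37° and analysed by flow cytometry (ex 488, em 530 nm). The value is the percent of cells with fluorescence above background.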

Homo sapiens [2] = species on record: Homo sapiens; assay: Inhibition of actin polymerization in fMLP-stimulated human neutrophils assessed as positive fluorescence signal at 10 uM; in short: as §1
Homo sapiens [3] = species on record: Homo sapiens; assay: Inhibition of actin polymerization in fMLP-stimulated human neutrophils assessed as positive fluorescence signal at 3.3 uM; in short: as §1
JY [4] = assay: Cytotoxicity against human JY cells assessed as inhibition of thymidine uptake at 1 uM by scintillation counting; format: functional
In short: (§2)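 PKH26-stained JY cells were held at 37° with compound (0.3, 1.0, 3.3 or 50 μM) for 24 h and pulsed with tritiated thymidine during the last 5 h. Uptake was counted by scintillation and expressed as % inhibition.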

JY [5] = assay: Cytotoxicity against human JY cells assessed as inhibition of thymidine uptake at 0.3 uM by scintillation counting; format: functional; in short: as §2
JY [6] = assay: Cytotoxicity against human JY cells assessed as inhibition of thymidine uptake at 3.3 uM by scintillation counting; format: functional; in short: as §2
Homo sapiens [7] = species on record: Homo sapiens; assay: Inhibition of actin polymerization in fMLP-stimulated human neutrophils assessed as positive fluorescence signal at 0.33 uM; in short: as §1
JY [8] = assay: Cytotoxicity against human JY cells after 48 hrs by MTT assay; format: functional, cell-based
In short: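 PKH26-stained JY cells incubated at 37° with test compounds for 48 h. MTT added for the last 4 h. Cells and formazan crystals were solubilized, and colour was read on an ELISA plate reader.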

[9] = target: Protein kinase C (PKC) (Homo sapiens) (UniProt O94806+P41743+P17252+P05129+Q05655+P05771+Q05513+Q02156+P24723+Q15139+Q04759); assay: Inhibition of PKC in human JY cells; format: cell-based
JY [10] = assay: Cytotoxicity against human JY cells up to 45 mins; format: functional, cell-based
In short: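 Washout format: stained JY cells were treated with compounds for 45 min, matching the adhesion assay length, then washed extensively. Cells were then either incubated 24 h with a tritiated thymidine pulse in the last 5 h and scintillation counting, or run in the 48-h MTT assay.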

JY [11] = assay: Cytotoxicity against human JY cells assessed as inhibition of thymidine uptake up to 5 hrs; format: functional, cell-based
In short: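 Proliferation assay in PKH26-stained JY cells exposed to test compounds at 37° for 5 h, with a tritiated thymidine pulse over the final 5 h. Thymidine uptake was quantitated by scintillation counting.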

JY [12] = assay: Effect on cell activation in human JY cells assessed as inhibition of Ca2+ flux; format: functional, cell-based
JY [13] = assay: Cytotoxicity against human JY cells assessed as inhibition of thymidine uptake at 50 uM by scintillation counting; format: functional; in short: as §2

Structure (SMILES) | inhibition (Homo sapiens [1]) | inhibition (Homo sapiens [2]) | inhibition (Homo sapiens [3]) | inhibition at 1 µM (JY [4]) | inhibition at 0.3 µM (JY [5]) | inhibition at 3.3 µM (JY [6]) | inhibition (Homo sapiens [7]) | Activity (JY [8]) | Activity [9] | Activity (JY [10]) | Activity (JY [11]) | Activity (JY [12]) | inhibition at 50 µM (JY [13])
C=C1[C@@H](C)[C@H]2[C@H](Cc3ccccc3)NC(=O)[C@]23OC(=O)/C=C/[C@H](O)CCC[C@@H](C)C/C=C/[C@H]3[C@@H]1O | 45.5% | 4.2% | – | – | – | – | – | – | – | – | – | – | –
CC(=O)OC(C)(C)/C=C/C(=O)[C@](C)(O)[C@H]1[C@H](O)C[C@@]2(C)[C@@H]3CC=C4[C@H](C[C@H](O)C(=O)C4(C)C)[C@]3(C)C(=O)C[C@]12C [CUCURBITACIN B] | 19.5% | – | 9.6% | 63% | 39% | 71% | 29.8% | – | – | – | – | – | –
CC(C)(O)/C=C/C(=O)[C@](C)(O)[C@H]1[C@H](O)C[C@@]2(C)[C@@H]3CC=C4[C@@H](C[C@H](O)C(=O)C4(C)C)[C@]3(C)C(=O)C[C@]12C [CUCURBITACIN D] | 64.6% | – | 24.3% | 45% | 12% | 58% | 75.2% | – | – | – | – | – | –
CC(=O)OC(C)(C)/C=C/C(=O)[C@](C)(O)[C@H]1[C@H](O)C[C@@]2(C)[C@@H]3CC=C4[C@@H](C=C(O)C(=O)C4(C)C)[C@]3(C)C(=O)C[C@]12C [CUCURBITACIN E] | 24.7% | – | 3.8% | 60% | 19% | 68% | 21.5% | Active | inactive | Toxic | inactive | inactive | –
CC(C)(O)/C=C/C(=O)[C@](C)(O)[C@H]1[C@H](O)C[C@@]2(C)[C@@H]3CC=C4[C@@H](C=C(O)C(=O)C4(C)C)[C@]3(C)C(=O)C[C@]12C [CUCURBITACIN I] | 15.3% | – | 20.5% | 63% | 34% | 58% | 60.5% | – | inactive | – | – | inactive | –
CC(C)(O)CCC(=O)[C@@](C)(O)C1[C@H](O)C[C@@]2(C)[C@@H]3CC=C4C(C=C(O)C(=O)C4(C)C)[C@]3(C)C(=O)C[C@]12C (stereo partly specified) [CUCURBITACIN L] | 79.2% | – | 77.7% | – | – | – | 86.2% | – | – | – | – | – | 69%
CC(C)(O)CCC(=O)[C@](C)(O)[C@H]1[C@H](O)C[C@@]2(C)[C@@H]3CC=C4[C@@H](C[C@H](O)C(=O)C4(C)C)[C@]3(C)C(=O)C[C@]12C [CUCURBITACIN R] | 82.8% | – | 86% | 22% | 20% | 7% | 79.2% | – | inactive | – | – | inactive | 74%
